# Source: PubChem BioAssay (several laboratories)
# HSP90 inh: HSP90 inhibitors, primary screen, cell lysate, luminescence. Heat shock protein HSP 90 (rabbit reticulocyte lysate; luciferase refolding). Rabbit reticulocyte lysate, luciferase refolding luminescence, 3 h. inhibition, % at 5.6 µM. 290,000 compounds, 0.91% hits;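 active means inhibition above the screen-wide mean plus 3 SD, computed separately per campaign, cut at about 16% in these data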;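 further: 0% = DMSO wells and 100% = 60 µM geldanamycin wells; inhibitors lower the luminescence because luciferase stays unfolded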
# HCV core dimer: inhibitors of HCV core protein dimerization, primary screen, biochemical, TR-FRET, high-throughput; TR-FRET GST/Flag-core106 dimerization, 1536-well; inhibition, % at 5 µM; 300,000 compounds, 0.33% hits;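 active means inhibition above the mean of all tested compounds plus 3 SD, set per screening campaign, cut at about 45% in these data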
#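 Material: GST/Flag-tagged HCV core106 proteins. Incubation: 4 h, 22.5 °C incubation. Read-out basis: inhibition (%) from 671 over 617 nm ratio. Measured by: TR-FRET, excitation 340 nm, emission 617 and 671 nm.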
# HSF1 activator: HSF-1 activators, primary screen, NIH3T3-HGL cells, MG132 stress, luminescence, single point | 300,000 compounds, 1.7% hits | activation, % at 9 µM | NIH3T3-HGL HSF-1 luciferase reporter, 8 h; 100% = twice DMSO control signal;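 active means mean replicate activation of at least 50% with a set share of replicates each reaching 50%; inconclusive means only one of those two conditions met; inactive means mean below 50% and too few replicates reaching it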;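 further: 0% = median of the neutral control wells and 100% = twice that signal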
# NS3 helicase inh: inhibitors of HCV NS3 helicase, primary screen, biochemical, Cy5 molecular beacon fluorescence; Hepatitis C virus NS3 helicase; NS3 helicase DNA unwinding; inhibition, % at 10.9 µM; 290,000 compounds, 0.56% hits;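 active means inhibition above the mean of all tested compounds plus 3 SD, set per campaign, cut at about 35% in these data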;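 further: 0% = DMSO wells and 100% = thioflavine S control wells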
#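 System: Hepatitis C virus NS3 helicase domain fragment enzyme | Reagent: Annealed dual-labelled DNA beacon duplex, ATP-started | Compound dosing: 10.9 µM single point, 0.8% DMSO | Incubation: 1 h reaction at 25 °C, ATP-initiated | Technique: Cy5 fluorescence | Evaluation: Percent inhibition from t60/t0 fluorescence ratio | Benchmarks: Low DMSO, high thioflavine S at 110 µM | Replication: Singlicate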
# HSF1 inhib: HSF1 inhibitors in luciferase reporter cells, primary screen, cell-based, NIH3T3, luminescence; NIH3T3-HGL HSE-luciferase, MG132-induced, luminescence 8 h; active compounds read low; 300,000 compounds, 0.77% hits; AID 2098, 2009; activity change, negative = inhibition, % at 7.5 µM (by protocol);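 active means more than half of replicate wells show activity change below -50%, luminescence cut by over half; inconclusive means some wells, but at most half, below -50%; inactive means no replicate well below -50%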;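 further: luciferase reports HSF-1 transcriptional activity via heat shock element; 0% = median of DMSO wells and -100% = zero luminescence signal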
# FID counter: compounds displacing fluorescent DNA intercalator, primary screen, artefact control for HCV NS3 helicase inhibitor project, biochemical, FID fluorescence. DNA fluorescent intercalator displacement. inhibition, % at 7.9 µM. 290,000 compounds, 0.17% hits. AID 1845, 2009; in the data active means inhibition above about 37%;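 further: 0% = vehicle and 100% = reference compound; higher means more ethidium bromide displaced from hairpin DNA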
# The depositor's hits bear a star; ? = inconclusive; . = no result given. Hits are enriched below; roughly 3.9% of the tested compounds scored in any of these assays.
SMILES,HSP90 inh,HCV core dimer,HSF1 activator,NS3 helicase inh,HSF1 inhib,FID counter
CC(=O)N(c1ccc2oc(=O)sc2c1)S(=O)(=O)c1ccc(C(=O)O)cc1,-3,-3,-65,7,-60*,-25
NC(=O)c1ccccc1OCC(=O)Nc1ccc(Cl)c(Cl)c1,4,0,91*,3,50,-7
CCOC(=O)C(=O)Nc1ccc(F)cc1,-3,2,-6,6,5,0
Cc1cccc(C(=O)N2CCCC(c3nc(-c4ccc(C)o4)no3)C2)c1 (centres undefined),-4,-1,61*,10,42,-32
Cc1ccc(C(=O)NCC(=O)N(C)CC(=O)Nc2c(Cl)cccc2Cl)s1,.,1,29,.,10,.
CC1(C)CC(N2CCC(=O)NC2=S)CC(C)(C)N1,.,0,-2,.,-13,.
CC(=O)c1ccc(OCC(=O)N2CCN(S(=O)(=O)c3ccc(C)cc3C)CC2)cc1,-4,7,2,-1,4,-39
N#C/C(=C/c1ccc(N2CCOCC2)o1)c1ccc(Br)cc1,3,-12,94*,32,80,-13
CC(C)CNC(=O)C1Nc2ccc(OC(F)(F)F)cc2C2C=CCC12 (centres undefined),.,8,40,.,12,.
COC(=O)/C=C1/N/C(=N\c2nc(C)cc(C)n2)N(c2ccc(C)c(C)c2)C1=O,0,0,91*,-4,55,-11
Cc1ccc(CNn2cn[nH]c2=S)cc1,.,0,3,.,-4,.
COc1ccccc1NC(=O)N(Cc1ccco1)Cc1cc2cc(C)cc(C)c2[nH]c1=O,2,8,15,1,9,-21
CCN(CC)CCN1C(=O)C(=O)/C(=C(/O)c2cnn(-c3ccccc3)c2C)C1c1ccc(C)o1 (centres undefined),7,-2,35,-4,3,-9
CCC(C(=O)OCC(=O)N(C)c1c(N)n(Cc2ccccc2)c(=O)[nH]c1=O)c1ccccc1 (centres undefined),.,-9,8,.,2,.
CS(=O)(=O)c1ccccc1-c1nnc(NC(=O)c2ccco2)o1,.,0,-6,.,-4,.
O=C(NCc1ccccc1)c1c(O)c2ccccc2[nH]c1=O,-3,.,-11,10,-4,-2
O=C(Nc1ccc2ccccc2c1)c1cccc([N+](=O)[O-])c1,4,2,36,3,9,10
Cc1cc(C)cc(OCC(=O)Nc2nc(-c3cccnc3)cs2)c1,1,3,-58,6,-59*,-19
COC(=O)c1nn(-c2cccc(C(F)(F)F)c2)c(=O)cc1Sc1ccccn1,-4,0,-65,-1,-52*,-14
Oc1ccc(/C=C/c2ccc3ccccc3n2)cc1,24*,-1,-34,1,-20,9
Cc1ccc(NC(=O)CC2COc3ccccc3O2)cc1 (centres undefined),-5,-3,13,-8,10,-9
CCOC(=O)N1N=C(c2ccccc2)CC1(O)C(C)(F)F (centres undefined),3,0,-4,5,-3,-6
COC(=O)/C(=C/c1cccnc1)NC(=O)c1ccccc1,4,-4,92*,10,39,1
O=c1[nH]c(CSc2ccccn2)nc2ccccc12,1,6,75*,12,34,-2
COc1ccc2[nH]c3c(=O)n(CCCN4CCOCC4)cnc3c2c1,1,2,-70,-2,-63*,-2
O=C(Nc1ccc(N2CCOCC2)c(Cl)c1)c1ccc([N+](=O)[O-])o1,0,.,141*,-8,108,5
Cc1occc1C(=O)N/N=C/C(Br)=C\c1ccccc1,5,0,363*,3,230,-9
O=P(O)(CCc1ccncc1)CN1CCCCC1,-1,-1,-1,1,-2,-2
Cc1ccc(/C(N)=N/OC(=O)CCCc2ccccc2)cc1,-2,-5,7,-2,14,-16
